Broadly, the pIC50 is −log10 of the IC50, conventionally taken in molar units.

The values below come from ChEMBL document CHEMBL2439952, “Synthesis and anti-Trypanosoma cruzi activity of naphthoquinone-containing triazoles: electrochemical studies on the effects of the quinoidal moiety” (Bioorg Med Chem, 2013).

Series [1] concerns Trypanosoma cruzi. Description: Antitrypanosomal activity against trypomastigote form of Trypanosoma cruzi Y assessed as parasite growth inhibition after 24 hrs by Neubauer cell counting method. The series is classed as functional, organism-based.
Series [2] is described as follows: Selectivity index, ratio of LC50 for mouse HMC to IC50 for trypomastigote form of Trypanosoma cruzi Y. A digest of the protocol:
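Ratio of 24 h LC50 to 24 h IC50. The LC50 came from PrestoBlue on primary mouse embryo heart muscle cells. The IC50 came from Y strain bloodstream trypomastigotes taken at peak parasitaemia from infected albino mice, isolated by differential centrifugation, and held at 10^7 cells/mL in DME with 10% mouse blood. DMSO was at most 0.5%.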

Series [3] can be described thus: Cytotoxicity against mouse HMC after 24 hrs by PrestoBlue staining-based assay. The note with it: mouse HMC cells, read-out: LC50. The method in brief: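 Primary heart muscle cells from 18-day-old mouse embryo hearts, dissociated with trypsin and collagenase in PBS pH 7.2. Seeded at 6x10^4 cells/well in RPMI-1640 (pH 7.2), 10% FBS, 2 mM glutamine, 24 h, 37°C. Treated 24 h at 37°C in phenol-red-free supplemented medium. PrestoBlue 5 h, read at 570 and 600 nm. LC50 = concentration damaging 50% of cells versus untreated.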

For series [4], the system named is Trypanosoma cruzi. Briefly: Potency index, ratio of benznidazole IC50 to compound IC50 for trypomastigote form of Trypanosoma cruzi Y. In kind it is functional.

SMILES strings stand for the structures. pIC50: −log10 of the molar value. Some results are limits rather than exact numbers.

For the compound `CC1(C)OC2=C(C(=O)c3ccccc3C2=O)C1n1cc(-c2ccccc2)nn1` (stereo not given), in the series with Trypanosoma cruzi [1], the pIC50 is under 2.40. Still for that read-out and setting: in the case of `O=C1C(Br)=C(NCc2cn(CN3C(=O)c4ccccc4C3=O)nn2)C(=O)c2ccccc21` it was under 2.40; in that of `O=C1C(Br)=C(NCc2cn(CCN3C(=O)c4ccccc4C3=O)nn2)C(=O)c2ccccc21`, under 2.40.

On to `CC1(C)OC2=C(C(=O)C(=O)c3ccccc32)C1n1cc(CNC2=CC(=O)c3ccccc3C2=O)nn1` (stereo not given), for which the negative logarithm of the IC50 (pIC50) in the series with Trypanosoma cruzi [1] was 4.09. Besides, the Ratio LC50/IC50 in series [2] was under 1.5. Moreover, the CC50 at 24 h in series [3] was under 125 µM. Regarding `O=C1C=C(NCc2cn(CCN3C(=O)c4ccccc4C3=O)nn2)C(=O)c2ccccc21`, the pIC50 in the series on Trypanosoma cruzi [1] is under 2.40. Regarding `O=C1C=C(NCc2cn(-c3cccc([N+](=O)[O-])c3)nn2)C(=O)c2ccccc21`, in the series with Trypanosoma cruzi [1], the negative logarithm of the IC50 (pIC50) is under 2.40. On to `O=C1C(Br)=C(NCc2cn(CCCN3C(=O)c4ccccc4C3=O)nn2)C(=O)c2ccccc21`, for which the pIC50 with Trypanosoma cruzi [1] is under 2.40. For the compound `CCC(C)(O)c1cn(C2CC(C)(C)OC3=C2C(=O)c2ccccc2C3=O)nn1` (stereo not given), the pIC50 in the series on Trypanosoma cruzi [1] is under 3.30. On the same count and under the same terms, in the case of `CC1(C)CC(n2cc(C3CCCCC3)nn2)C2=C(O1)C(=O)c1ccccc1C2=O` (stereo not given) it was under 2.70; in that of `CCCCCc1cn(C2CC(C)(C)OC3=C2C(=O)c2ccccc2C3=O)nn1` (stereo not given), under 2.40; in that of `CCC(C)(O)c1cn(C2C3=C(OC2(C)C)C(=O)c2ccccc2C3=O)nn1` (stereo not given), under 2.40. As to `CC1(C)OC2=C(C(=O)C(=O)c3ccccc32)C1n1cc(-c2ccccc2)nn1` (stereo not given), the pIC50 in the series on Trypanosoma cruzi [1] was 4.76. In the case of `CC1(C)CC(N=[N+]=[N-])C2=C(O1)C(=O)c1ccccc1C2=O` (stereo not given), the negative logarithm of the IC50 (pIC50) in the series with Trypanosoma cruzi [1] is 3.50. As for `O=C1C=C(NCc2cn(CCCN3C(=O)c4ccccc4C3=O)nn2)C(=O)c2ccccc21`, the pIC50 in the series with Trypanosoma cruzi [1] is under 2.40. Consider `CC1(C)OC2=C(C(=O)c3ccccc3C2=O)C1n1cc(C2CCCCC2)nn1` (stereo not given), for which the pIC50 in the series with Trypanosoma cruzi [1] was under 2.82.

`CC1(C)Oc2c(c3nccnc3c3ccccc23)C1n1cc(-c2ccccc2)nn1` (stereo not given): in the series on Trypanosoma cruzi [1], the pIC50 was under 2.40.

Consider `CC1(C)OC2=C(C(=O)C(=O)c3ccccc32)C1n1cc(CNC2=C(Cl)C(=O)c3ccccc3C2=O)nn1` (stereo not given), for which the pIC50 in the series on Trypanosoma cruzi [1] was 5.09. The Ratio LC50/IC50 in series [2] is 34.3. For the same compound, the “Ratio IC50” value in the series with Trypanosoma cruzi [4] came to 12. For the same compound, in series [3], the CC50 at 24 h worked out at 282 µM. Turning to `O=C1C=C(NCc2cn(CN3C(=O)c4ccccc4C3=O)nn2)C(=O)c2ccccc21`, the pIC50 in the series with Trypanosoma cruzi [1] is under 2.40. With `CC1(C)Oc2c(c3nc4ccccc4nc3c3ccccc23)C1n1cc(-c2ccccc2)nn1` (stereo not given), in the series with Trypanosoma cruzi [1], the pIC50 is under 2.82. As for `O=C1C(Cl)=C(NCc2cn(CCCN3C(=O)c4ccccc4C3=O)nn2)C(=O)c2ccccc21`, the pIC50 with Trypanosoma cruzi [1] is under 2.40. As to `O=C1C=C(NCc2cn(CCCCN3C(=O)c4ccccc4C3=O)nn2)C(=O)c2ccccc21`, the pIC50 in the series with Trypanosoma cruzi [1] was under 2.40. As for `CC1(C)OC2=C(C(=O)C(=O)c3ccccc32)C1n1cc(CNC2=C(Br)C(=O)c3ccccc3C2=O)nn1` (stereo not given), the negative logarithm of the IC50 (pIC50) with Trypanosoma cruzi [1] was 5.17. Further, the Ratio LC50/IC50 in series [2] is 9.3. Besides, the “Ratio IC50” value in the series with Trypanosoma cruzi [4] came to 15. Further, the CC50 at 24 h in series [3] came to 63.1 µM. Turning to `O=C1C(Cl)=C(NCc2cn(CN3C(=O)c4ccccc4C3=O)nn2)C(=O)c2ccccc21`, in the series on Trypanosoma cruzi [1], the pIC50 is under 2.40. As to `CC1(C)OC2=C(C(=O)/C(=N\O)c3ccccc32)C1n1cc(-c2ccccc2)nn1` (stereo not given), the pIC50 with Trypanosoma cruzi [1] was under 2.49. In the case of `O=C1C(Cl)=C(NCc2cn(CCN3C(=O)c4ccccc4C3=O)nn2)C(=O)c2ccccc21`, in the series on Trypanosoma cruzi [1], the negative logarithm of the IC50 (pIC50) was under 2.40.

Consider `CCCCCCc1cn(C2C3=C(OC2(C)C)C(=O)c2ccccc2C3=O)nn1` (stereo not given), for which the pIC50 in the series with Trypanosoma cruzi [1] was under 2.70.

As to `O=C1C(Br)=C(NCc2cn(-c3cccc([N+](=O)[O-])c3)nn2)C(=O)c2ccccc21`, in the series on Trypanosoma cruzi [1], the pIC50 was under 2.40.
